Reference: ChEMBL document CHEMBL3860021, “Screening and Design of Inhibitor Scaffolds for the Antibiotic Resistance Oxacillinase-48 (OXA-48) through Surface Plasmon Resonance Screening” (J Med Chem, 2016)
One block for each molecule: values may come before it. Activity calls are given as the source filed them. The rule behind the calls is not given here.

Experiments:
[1] = molecular target: T1, Beta-lactamase OXA-48 (Klebsiella pneumoniae, UniProt Q6XEC0); assay: Binding affinity to native signal deficient and TEV cleavage site containing His-tagged Klebsiella pneumoniae OXA-48 expressed in Escherichia coli assessed as dissociation constant by SPR assay
[2] = molecular target: T1, Beta-lactamase OXA-48; assay: Inhibition of native signal containing Klebsiella pneumoniae OXA-48 using nitrocefin substrate pre-incubated for 5 mins before substrate addition
[3] = Inhibition of beta-lactamase VIM-2 (unknown origin)
[4] = molecular target: Beta-lactamase OXA-48 (Klebsiella pneumoniae) (UniProt Q6XEC0); assay: Inhibition of native signal containing Klebsiella pneumoniae OXA-48 at 1.5 uM using nitrocefin substrate pre-incubated for 5 mins before substrate addition
How it was run: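 Avibactam dilution series (50 nM–20 µM) was preincubated about 5 min with 100 pM nOXA-48, then started with 25 µM nitrocefin. Buffer was phosphate pH 7.0 with 50 mM NaHCO3 and 0.2 mg/ml BSA, at 25 °C. Competition read-out from initial hydrolysis rates.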

[5] = molecular target: T1, Beta-lactamase OXA-48; assay: Binding affinity to native signal deficient and TEV cleavage site containing His-tagged Klebsiella pneumoniae OXA-48 expressed in Escherichia coli assessed as dissociation rate constant by SPR assay
How it was run: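 tOXA-48 (E. coli BL21 Star (DE3) pRARE, His tag removed by TEV, cation-exchange polished) amine-coupled to CM5 chip (~5000 RU, from 25 µg/mL in 10 mM MES pH 5.5). Fragments 2-fold series 118-900 µM (or 1.8-900 µM), double-referenced, steady-state fit. Meropenem 62.5 nM-32 µM, 1:1 kinetic fit.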

[6] = molecular target: Beta-lactamase OXA-48 (Klebsiella pneumoniae) (UniProt Q6XEC0); assay: Binding affinity to native signal deficient and TEV cleavage site containing His-tagged Klebsiella pneumoniae OXA-48 expressed in Escherichia coli assessed as association rate constant by SPR assay
How it was run: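 SPR with tOXA-48 amine-coupled to a CM5 chip (~5000 RU, immobilised from 10 mM MES pH 5.5). Meropenem was injected as a 2-fold series, 62.5 nM-32 µM, at 30 µL/min, with 60 s contact and 240 s dissociation. Sensorgrams were double-referenced and fitted to a 1:1 kinetic model.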

[7] = substrate: CC1(C)S[C@@H]2[C@H](NC(=O)[C@H](N)c3ccccc3)C(=O)N2[C@H]1C(=O)O; assay: (§1) Activity of native signal containing Klebsiella pneumoniae OXA-48 assessed as ratio of Kcat to Km by Michaelis-Menten kinetics assay
How it was run: (§2)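 Steady-state kinetics of nOXA-48 at 25 °C in 100 mM sodium phosphate pH 7.0, 50 mM NaHCO3, 0.2 mg/ml BSA. Substrates were ampicillin, benzylpenicillin, cefepime, CENTA, meropenem, imipenem and nitrocefin, each over its own concentration range, with 100 pM–140 nM enzyme. Reactions were enzyme-started and followed spectrophotometrically. Velocities came from the linear phase, fitted to Michaelis-Menten.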

[8] = substrate: C[C@@H](O)[C@H]1C(=O)N2C(C(=O)O)=C(S[C@@H]3CN[C@H](C(=O)N(C)C)C3)[C@H](C)[C@H]12; assay: as §1; how it was run: as §2
[9] = substrate: C[C@@H](O)[C@H]1C(=O)N2C(C(=O)O)=C(SCCNC=N)C[C@H]12; assay: as §1; how it was run: as §2
[10] = substrate: CC1(C)S[C@@H]2[C@H](NC(=O)Cc3ccccc3)C(=O)N2[C@H]1C(=O)O; assay: as §1; how it was run: as §2
[11] = substrate: CO/N=C(\C(=O)N[C@@H]1C(=O)N2C(C(=O)[O-])=C(C[N+]3(C)CCCC3)CS[C@H]12)c1csc(N)n1; assay: as §1; how it was run: as §2
[12] = substrate: O=C(Cc1cccs1)N[C@@H]1C(=O)N2C(C(=O)O)=C(CSc3ccc([N+](=O)[O-])c(C(=O)O)c3)CS[C@H]12; assay: as §1; how it was run: as §2
[13] = substrate: O=C(Cc1cccs1)N[C@@H]1C(=O)N2C(C(=O)O)=C(/C=C/c3ccc([N+](=O)[O-])cc3[N+](=O)[O-])CS[C@H]12; assay: as §1; how it was run: as §2
[14] = substrate: O=C(Cc1cccs1)N[C@@H]1C(=O)N2C(C(=O)O)=C(/C=C/c3ccc([N+](=O)[O-])cc3[N+](=O)[O-])CS[C@H]12; assay: Activity of native signal deficient and TEV cleavage site containing His-tagged Klebsiella pneumoniae OXA-48 expressed in Escherichia coli assessed as ratio of Kcat to Km by Michaelis-Menten kinetics assay
How it was run: (§3)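 His-tag-removed tOXA-48 from E. coli BL21 Star (DE3) pRARE, purified by HisTrap, TEV cleavage and cation exchange. Hydrolysis of nitrocefin (10-300 µM) was read at 482 nm with 1 nM enzyme. Buffer was 100 mM phosphate pH 7.0, 50 mM NaHCO3, 0.2 mg/ml BSA at 25 °C. Enzyme-started; linear-phase rates were fitted to Michaelis-Menten.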

[15] = substrate: O=C(Cc1cccs1)N[C@@H]1C(=O)N2C(C(=O)O)=C(/C=C/c3ccc([N+](=O)[O-])cc3[N+](=O)[O-])CS[C@H]12; assay: Activity of native signal deficient and TEV cleavage site containing His-tagged Klebsiella pneumoniae OXA-48 expressed in Escherichia coli by Michaelis-Menten kinetics assay; how it was run: as §3
[16] = substrate: CC1(C)S[C@@H]2[C@H](NC(=O)[C@H](N)c3ccccc3)C(=O)N2[C@H]1C(=O)O; assay: (§4) Activity of native signal containing Klebsiella pneumoniae OXA-48 by Michaelis-Menten kinetics assay; how it was run: as §2
[17] = substrate: C[C@@H](O)[C@H]1C(=O)N2C(C(=O)O)=C(S[C@@H]3CN[C@H](C(=O)N(C)C)C3)[C@H](C)[C@H]12; assay: as §4; how it was run: as §2
[18] = substrate: C[C@@H](O)[C@H]1C(=O)N2C(C(=O)O)=C(SCCNC=N)C[C@H]12; assay: as §4; how it was run: as §2
[19] = substrate: CC1(C)S[C@@H]2[C@H](NC(=O)Cc3ccccc3)C(=O)N2[C@H]1C(=O)O; assay: as §4; how it was run: as §2
[20] = substrate: CO/N=C(\C(=O)N[C@@H]1C(=O)N2C(C(=O)[O-])=C(C[N+]3(C)CCCC3)CS[C@H]12)c1csc(N)n1; assay: as §4; how it was run: as §2
[21] = substrate: O=C(Cc1cccs1)N[C@@H]1C(=O)N2C(C(=O)O)=C(CSc3ccc([N+](=O)[O-])c(C(=O)O)c3)CS[C@H]12; assay: as §4; how it was run: as §2
[22] = substrate: O=C(Cc1cccs1)N[C@@H]1C(=O)N2C(C(=O)O)=C(/C=C/c3ccc([N+](=O)[O-])cc3[N+](=O)[O-])CS[C@H]12; assay: as §4; how it was run: as §2

Molecule: O=C(O)c1cccc(-c2ccncc2)c1
- Kd [1]: 280 µM
- IC50 [2]: 250 µM

Molecule: O=C(O)c1cc(-c2ccncc2)cc(-c2ccncc2)c1
- Kd [1]: 50 µM
- inhibition [3]: Active
- IC50 [2]: 18 µM

- Kd [1]: > 1000 µM
- IC50 [2]: > 2000 µM
Molecule: CC(=O)c1cccc(-c2ccncc2)c1

Molecule: O=C(O)c1cccc(-c2ccccc2)c1
- Kd [1]: 370 µM
- IC50 [2]: 260 µM

Molecule: O=C(O)c1cccc(-c2nccs2)c1
- Kd [1]: 310 µM
- IC50 [2]: 250 µM

Molecule: O=C(O)c1ccc2ccncc2c1
- Kd [1]: 1180 µM
- IC50 [2]: 2200 µM

Molecule: O=C(O)c1ccc2[nH]ccc2c1
- Kd [1]: 1380 µM
- IC50 [2]: 1390 µM

Molecule: O=C(O)c1ccc(Oc2ccccc2)cc1
- Kd [1]: 660 µM
- IC50 [2]: 870 µM

Molecule: O=C(O)c1cccc(-c2cccnc2)c1
- Kd [1]: 280 µM
- IC50 [2]: 240 µM

Molecule: Cc1cc2ccc(C(=O)O)cc2cn1
- Kd [1]: 700 µM
- IC50 [2]: 1020 µM

- inhibition [4]: 50%
Molecule: NC(=O)[C@@H]1CC[C@@H]2CN1C(=O)N2OS(=O)(=O)O

Molecule: c1ccc(-c2ccncc2)cc1
- Kd [1]: > 1000 µM
- IC50 [2]: > 2000 µM

Molecule: O=C(O)c1cccc(C#Cc2ccccc2)c1
- IC50 [2]: 480 µM

Molecule: C[C@@H](O)[C@H]1C(=O)N2C(C(=O)O)=C(S[C@@H]3CN[C@H](C(=O)N(C)C)C3)[C@H](C)[C@H]12 [MEROPENEM]
- Kd [1]: 0.85 µM
- koff [5]: 0.3463 s⁻¹
- Ka [6]: 4 ×10⁴ /M/s

Molecule: O=C(O)CSc1ccnc2cc(Cl)ccc12
- IC50 [2]: 220 µM

Molecule: O=C(O)CCCc1c[nH]c2ccccc12
- Kd [1]: 430 µM
- IC50 [2]: 480 µM

Molecule: Nc1cccnc1-c1cccc(C(=O)O)c1
- Kd [1]: 330 µM
- IC50 [2]: 180 µM

- Kd [1]: > 1000 µM
- IC50 [2]: > 2000 µM
Molecule: O=C(O)c1ccccn1 [2-PICOLINIC ACID]

B1: Beta-lactamase OXA-48 (Klebsiella pneumoniae), Q6XEC0 (protein)
chain: MRVLALSAVFLVASIIGMPAVAKEWQENKSWNAHFTEHKSQGVVVLWNENKQQGFTNNLKRANQAFLPASTFKIPNSLIALDLGVVKDEHQVFKWDGQTRDIATWNRDHNLITAMKYSVVPVYQEFARQIGEARMSKMLHAFDYGNEDISGNVDSFWLDGGIRISATEQISFLRKLYHNKLHVSERSQRIVKQAMLTEANGDYIIRAKTGYSTRIEPKIGWWVGWVELDDNVWFFAMNMDMPTSDGLGLRQAITKEVLKQEKIIP
- kcat/Km [7]: 3.7 ×10⁶ /M/s
- kcat/Km [8]: 9.8 ×10⁴ /M/s
- kcat/Km [9]: 5.7 ×10⁵ /M/s
- kcat/Km [10]: 1.1 ×10⁷ /M/s
- kcat/Km [11]: 3 ×10⁴ /M/s
- kcat/Km [12]: 2.8 ×10⁴ /M/s
- kcat/Km [13]: 1.7 ×10⁷ /M/s
- kcat/Km [14]: 1.5 ×10⁷ /M/s
- Km [15]: 150 µM
- kcat [15]: 2300 s⁻¹
- Km [16]: 150 µM
- kcat [16]: 560 s⁻¹
- Km [17]: 1 µM
- kcat [17]: 0.098 s⁻¹
- Km [18]: 7.9 µM
- kcat [18]: 4.5 s⁻¹
- Km [19]: 700 µM
- kcat [19]: 8000 s⁻¹
- Km [20]: 300 µM
- kcat [20]: 9 s⁻¹
- Km [21]: 24 µM
- kcat [21]: 0.66 s⁻¹
- Km [22]: 90 µM
- kcat [22]: 1500 s⁻¹
